GSIS activator: GLuc luminescence reporter in INS-1E cells, primary screen for activators of glucose-dependent secretion of insulin | AID 743287, 2014 | activation, % at 16.6 µM | actives 0.61% (n = 370,000) | INS-1E GLuc reporter insulin secretion, 2-3 h;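 active = lowest replicate activation of at least 40%, so every replicate reaches that level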;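 also: 0% = median of neutral control wells and 100% = median of IBMX positive control wells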
ERp5 inh: inhibitors of ERp5-driven insulin aggregation, primary screen, biochemical, turbidity, absorbance 650 nm, single point | Protein disulfide-isomerase A6 (Homo sapiens), Q15084 | 90 min | inhibition, % at 9.99 µM | actives 0.05% (n = 350,000);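 active = mean replicate inhibition above about 25%, with every replicate also reaching it, limit read from the data, passing the limit was not always enough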
S100A4 MyoIIA: inhibitors of S100A4-myosin IIA peptide binding, primary screen, biochemical, fluorescence polarization, TAMRA-MyoIIA peptide. actives 0.14% (n = 360,000). Protein S100-A4 (Homo sapiens), P26447. inhibition, % at 10.7 µM;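 active = mean inhibition of at least 70% across replicates, with every replicate also reaching that level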
Target sequence (P26447 whole entry, looked up): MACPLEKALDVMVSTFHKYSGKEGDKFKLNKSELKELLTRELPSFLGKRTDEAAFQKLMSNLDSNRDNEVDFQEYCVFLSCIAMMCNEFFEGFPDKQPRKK
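Test system: S100A4 monomer protein. Medium: HEPES buffer with Ca2+, pH 7.2. Reagent: fluorescent myosin IIA peptide, 5 nM. Compound dosing: single-point compound testing. Timing: 5 min between mix addition and reading. Benchmarks: DMSO neutral and TFP positive wells.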
PDI turbidity: inhibitors of human PDI, primary screen, biochemical, turbidity, single point, plate reader. Protein disulfide-isomerase (Homo sapiens), P07237. PDI insulin aggregation turbidity, A650, 90 min. inhibition, % at 10 µM. actives 0.052% (n = 350,000);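 active = mean inhibition across replicates of 30% or more, whatever share of single replicates reach that level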
Target sequence (P07237 whole entry, looked up): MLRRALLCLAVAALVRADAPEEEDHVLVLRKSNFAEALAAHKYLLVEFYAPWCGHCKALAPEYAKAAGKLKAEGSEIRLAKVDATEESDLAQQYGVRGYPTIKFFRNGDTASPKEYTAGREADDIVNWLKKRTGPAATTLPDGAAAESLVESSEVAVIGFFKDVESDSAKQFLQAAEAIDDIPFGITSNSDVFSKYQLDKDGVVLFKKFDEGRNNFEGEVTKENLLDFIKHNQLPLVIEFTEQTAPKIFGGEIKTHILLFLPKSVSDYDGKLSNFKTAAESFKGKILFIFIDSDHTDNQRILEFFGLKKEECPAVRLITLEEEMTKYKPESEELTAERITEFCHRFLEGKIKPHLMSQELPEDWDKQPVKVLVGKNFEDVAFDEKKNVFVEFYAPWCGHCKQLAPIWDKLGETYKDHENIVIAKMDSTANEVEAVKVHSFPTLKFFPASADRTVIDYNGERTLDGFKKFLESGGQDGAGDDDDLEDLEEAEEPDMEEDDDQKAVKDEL
SIRT5 inh: SIRT5 desuccinylase inhibitors, primary screen, biochemical, fluorescence imaging, single point, set 5; inhibition, % at 15 µM; Purified SirT5, succinyl-peptide AMC, trypsin-coupled fluorescence; NAD-dependent protein deacylase sirtuin-5, mitochondrial (Homo sapiens), Q9NXA8; actives 1.1% (n = 330,000); in the data active = inhibition above about 15%
An asterisk follows results filed as active; nt = no result given; ! = not active in a repeat. Sampled rows, rich in hits. Any-hit rate of the full collection: about 1.5%.

SMILES | GSIS activator | ERp5 inh | S100A4 MyoIIA | PDI turbidity | SIRT5 inh
CCOC(=O)c1ccc(N=c2sc(C(=O)OC)cc(=O)n2C2CC2)cc1 | 23.4 | nt | nt | -1.8 | nt
CC(C)NC(=O)Nc1ccc2c(c1)C(=O)N([C@H](C)CO)C[C@H](C)[C@@H](CN(C)S(=O)(=O)c1cn(C)cn1)OCCCC[C@@H](C)O2 | 35.0 | -1.3 | 9.8 | nt | -4.8
C[C@H](CO)N1C[C@H](C)[C@H](CN(C)Cc2cccc(F)c2)Oc2ncc(Br)cc2C1=O | 19.1 | 82.4*! | -3.9 | 0.8 | -3.0
Cc1ccc2c(=O)cc(C(=O)NC3CCS(=O)(=O)C3)oc2c1C (stereo not drawn) | 42.1* | 2.5 | -1.2 | -11.3 | -1.4
C[C@H]1CN([C@@H](C)CO)C(=O)Cc2cc(NS(=O)(=O)c3cccs3)ccc2O[C@@H]1CN(C)Cc1ccc(-c2ccccc2)cc1 | -2.6 | -0.8 | -5.9 | nt | 15.3*
Cc1ccccc1OCC(O)CN1CCN(CC(O)COc2ccccc2C)CC1 (stereo not drawn) | -8.8 | 3.7 | 5.5 | -1.6 | 29.9*
COc1ccc(-c2nnc(-c3cccs3)o2)cc1OC | 72.8* | nt | nt | -3.9 | nt
CO/N=C/CC(=O)c1ccc(-c2ccccc2)cc1 | -1.2 | 7.1 | -9.7 | -8.8 | 28.7*
O=C1CN(C(=O)c2ccccc2F)C(c2ccccc2)c2cc(F)ccc2N1 (stereo not drawn) | -13.3 | -14.2 | -4.2 | 3.6 | -1.1
COc1ccc(NC(=O)N(C)C[C@H]2Oc3ncc(C#C[C@@H](C)O)cc3C(=O)N([C@H](C)CO)C[C@@H]2C)cc1 | -1.2 | 2.5 | -3.0 | nt | 7.2
COc1ccc(-c2ccc(=O)n(CC(=O)NC3CCc4ccccc43)n2)cc1OC (stereo not drawn) | 47.2* | -4.0 | 8.8 | -3.7 | 2.7
Cc1ccc(S(=O)(=O)/N=c2\sccn2C)cc1 | nt | nt | nt | -47.0 | nt
COc1ccc(NC(=O)Nc2ccc3c(c2)CC(=O)N([C@@H](C)CO)C[C@@H](C)[C@@H](CN(C)S(=O)(=O)c2ccc(C)cc2)O3)cc1 | -4.7 | -1.1 | -6.1 | nt | 1.2
O=S(c1ccccc1O)S(=O)c1ccccc1O (stereo not drawn) | nt | -2.4 | -7.0 | 15.4 | 25.8*
COc1ccc(NC(=O)COc2cccc3c2CCN(Cc2cccnc2)C3=O)cc1 | 4.2 | -5.7 | -1.5 | -1.1 | 16.8*
O=C(NCCS(=O)(=O)NCCCc1ccccc1)c1ccccc1 | 6.6 | -3.2 | 93.6* | -5.3 | -0.8
COCC(=O)N1[C@@H](CO)[C@@H](c2ccccc2)C12CN(C(=O)Cc1ccccn1)C2 | 5.1 | 2.4 | 6.6 | nt | -1.3
Cc1ccc(S(=O)(=O)Nc2ccc3c(c2)C(=O)N([C@H](C)CO)C[C@@H](C)[C@H](CN(C)S(C)(=O)=O)OCCCC[C@@H](C)O3)cc1 | -22.4 | -5.8 | 125.2* | nt | 3.4
C[C@H]1CN([C@@H](C)CO)S(=O)(=O)c2ccc(-c3cccnc3)cc2O[C@@H]1CN(C)CC1CC1 | nt | 8.3 | 8.4 | nt | -2.4
COc1ccc(NC(=O)Nc2ccc3c(c2)C(=O)N([C@@H](C)CO)C[C@H](C)[C@@H](CN(C)C(=O)CCC(F)(F)F)OCCCC[C@H](C)O3)cc1 | -14.6 | nt | nt | nt | nt
CCOc1ccc(N(CC(=O)NCC2CCCO2)C(=O)CCC(=O)Nc2nccs2)cc1 (stereo not drawn) | 3.6 | 8.5 | -0.2 | -0.2 | 16.7*
CC(C)NC(=O)N(C)C[C@H]1Oc2cc(C3=CCCC3)ccc2S(=O)(=O)N([C@@H](C)CO)C[C@H]1C | 3.5 | 9.3 | -4.8 | nt | 1.7
O=C(C[C@H]1CC[C@H](NC(=O)C2CCC2)[C@H](CO)O1)NCc1ccccc1Cl | 10.8 | -3.4 | 4.7 | nt | 24.9*
COc1ccc(OCc2cc(C(=O)NCCN3CCCC(O)C3)no2)c(Cl)c1 (stereo not drawn) | 4.0 | -1.0 | -3.4 | -8.4 | 1.1
O=C(NCC1OCCc2ccccc21)c1ccc(NC(=O)c2ccc(Cl)cc2Cl)cc1 (stereo not drawn) | 267.5* | nt | nt | -13.2 | nt
SMILES | GSIS activator | ERp5 inh | S100A4 MyoIIA | PDI turbidity | SIRT5 inh
COCC(=O)N[C@@H]1CC[C@H](CC(=O)NCc2ccccc2OC)O[C@@H]1CO | 2.1 | 7.8 | 1.4 | nt | 16.0*
COc1ccc(C(=O)OCC(=O)NC(=O)NC2CCCC2)cc1OC | 55.5* | 6.8 | -7.1 | -1.4 | -0.7
C[C@@H]1CN([C@@H](C)CO)C(=O)c2cc(NC(=O)NC3CCCCC3)ccc2O[C@@H](C)CCCCO[C@H]1CN(C)C(=O)C1CCCCC1 | -15.6 | -1.4 | -9.6 | nt | 10.3
CC(=O)N1CCN(c2nc(-c3cccs3)nc3ccccc23)CC1 | 40.6* | -2.6 | -7.7 | -5.0 | 2.2
COCCNC(=O)C[C@H]1C[C@@H]2c3cc(NC(=O)NC4CCCC4)ccc3O[C@@H]2[C@@H](CO)O1 | 18.9 | 18.5 | 2.7 | nt | 1.3
CC(=O)N(C)C[C@@H]1Oc2ncc(-c3cccc(F)c3)cc2C(=O)N([C@H](C)CO)C[C@H]1C | 14.2 | -0.6 | 13.2 | nt | -0.7
O=C(N[C@H]1CC[C@H](CCNC(=O)C2CCC2)O[C@@H]1CO)c1ccccn1 | -2.1 | -4.1 | 24.3 | nt | -0.5
COc1ccc(CNC(=O)CCn2ccc3cc(S(=O)(=O)N4CCCC4)ccc32)cc1 | 16.6 | 5.4 | 0.7 | -5.6 | 33.6*
CCN1CCN(C(=O)CN(CC)S(=O)(=O)c2ccc(Cl)cc2)CC1 | 4.2 | nt | nt | -1.1 | nt
O=C(Nc1ccccc1)[C@H]1[C@H](CO)[C@H]2Cn3c(cccc3=O)[C@H]2N1CC1CCOCC1 | 7.7 | nt | nt | nt | nt
CCOc1ccc(OCC)c(S(=O)(=O)n2ccnc2C)c1 | 8.1 | 4.5 | 1.6 | -0.1 | -1.9
Cc1noc(C)c1NC(=O)N(C)C[C@H]1Oc2ccc(NC(=O)Nc3ccc(F)cc3)cc2CC(=O)N([C@H](C)CO)C[C@H]1C | 13.7 | 1.4 | -49.2 | nt | -3.3
O=C(CCCN1C(=O)/C(=C/c2ccco2)SC1=S)Nc1cccc(C(=O)O)c1 | 34.1 | -0.4 | -21.3 | 1.8 | 41.5*
COc1ccc(C(=O)c2ccc(Br)cc2)cc1 | 83.7* | nt | nt | 1.2 | nt
C[C@@H]1CN([C@@H](C)CO)S(=O)(=O)c2ccc(C#Cc3ccc(F)cc3)cc2O[C@@H]1CN(C)S(=O)(=O)c1ccc(F)cc1 | 0.4 | -2.2 | 54.9 | nt | 26.3*
COc1ccc(-c2cc(NC=O)c3ncc(-c4ccc(OC)c(OC)c4)n3c2)cc1 | 51.6* | -13.3 | -7.5 | -4.8 | nt
CC(C)NC(=O)N(C)C[C@@H]1Oc2c(NC(=O)c3ccncc3)cccc2C(=O)N([C@H](C)CO)C[C@@H]1C | 19.6 | -1.7 | -6.7 | nt | -0.9
COc1ccc(C#Cc2ccc([C@H]3[C@@H](CO)N4C(=O)CN(C(C)=O)C[C@H]34)cc2)cc1 | -14.5 | 7.9 | -16.7 | nt | 26.3*
O=C(N/N=C/c1ccc(-c2ccccc2[N+](=O)[O-])o1)c1cncc(Br)c1 | 13.3 | nt | nt | -19.2 | nt
COc1ccc(NC(=O)N(C)C[C@H]2Oc3ccc(NC(=O)Nc4cccc5ccccc45)cc3C(=O)N([C@H](C)CO)C[C@H]2C)cc1 | -1.3 | -3.4 | 6.4 | nt | 0.6

High-throughput results as filed in PubChem BioAssay.
